Experimental data from PMC3510669 (Journal of immunology (Baltimore, Md. : 1950), 2010).

Tested on: naïve CD4^+ T cells
Test: pMHCII tetramer-based cell enrichment of spleen and lymph node cells
Parameters: species or system mouse
Conditions: B6 mice; for fold smaller than the 2W:I-A^b-specific naïve population: spleen and lymph nodes (3K: spleen and lymph nodes or thymus), Fig. 3B, C, 4D; for size of naïve CD4+ T cell population specific for peptide:I-A^b: spleen and lymph nodes, mean, Fig. 4D, 6D
Method in brief: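 Spleen and lymph node cells from individual naïve B6 mice were enriched with peptide:I-A^b tetramers. Tetramer-binding CD4⁺ T cells were counted as total cells per mouse, and group means were taken across individual mice.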

Row | Sequence | fold smaller than the 2W:I-A^b-specific naïve population [fold] | size of naïve CD4+ T cell population specific for peptide:I-A^b [cells]
1 | EAGGALANGAVDSA [2G] | 6 | 62 ± 13
2 | EAGGALANWAVDSA [1G] | 3 | 127 ± 39
3 | EARGALANWAVDSA [1R] | 3 | 108 ± 36
